Experiments:
[1] = molecular target: Mitogen-activated protein kinase 8 (Homo sapiens, UniProt P45983)
[2] = molecular target: Mitogen-activated protein kinase 10 (Homo sapiens, UniProt P53779); test: Competitive binding affinity to JNK3 (unknown origin) at 10 uM in presence of ATP relative to control
Procedure, shortened: (§1)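 In vitro ATP-site competition binding assay across a diverse panel of 128 kinases, with each compound tested at a single concentration. Kinase binding is expressed relative to control.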

[3] = molecular target: Tyrosine-protein kinase Fgr (Homo sapiens) (UniProt P09769); test: Competitive binding affinity to FGR (unknown origin) at 10 uM in presence of ATP relative to control
Procedure, shortened: (§2)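 In vitro ATP-site competition binding assay, part of profiling against a diverse panel of 128 kinases. Each compound was tested at a single concentration of 10 µM. Kinome selectivity was summarized as S15 selectivity scores.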

[4] = molecular target: Receptor tyrosine-protein kinase erbB-2 (Homo sapiens) (UniProt P04626); test: Competitive binding affinity to ERBB2 (unknown origin) at 10 uM in presence of ATP relative to control
Procedure, shortened: as §2

[5] = molecular target: T1, Ephrin type-B receptor 4 (Homo sapiens) (UniProt P54760); test: Competitive binding affinity to EPHB4 (unknown origin) at 10 uM in presence of ATP relative to control
T1 sequence (whole entry): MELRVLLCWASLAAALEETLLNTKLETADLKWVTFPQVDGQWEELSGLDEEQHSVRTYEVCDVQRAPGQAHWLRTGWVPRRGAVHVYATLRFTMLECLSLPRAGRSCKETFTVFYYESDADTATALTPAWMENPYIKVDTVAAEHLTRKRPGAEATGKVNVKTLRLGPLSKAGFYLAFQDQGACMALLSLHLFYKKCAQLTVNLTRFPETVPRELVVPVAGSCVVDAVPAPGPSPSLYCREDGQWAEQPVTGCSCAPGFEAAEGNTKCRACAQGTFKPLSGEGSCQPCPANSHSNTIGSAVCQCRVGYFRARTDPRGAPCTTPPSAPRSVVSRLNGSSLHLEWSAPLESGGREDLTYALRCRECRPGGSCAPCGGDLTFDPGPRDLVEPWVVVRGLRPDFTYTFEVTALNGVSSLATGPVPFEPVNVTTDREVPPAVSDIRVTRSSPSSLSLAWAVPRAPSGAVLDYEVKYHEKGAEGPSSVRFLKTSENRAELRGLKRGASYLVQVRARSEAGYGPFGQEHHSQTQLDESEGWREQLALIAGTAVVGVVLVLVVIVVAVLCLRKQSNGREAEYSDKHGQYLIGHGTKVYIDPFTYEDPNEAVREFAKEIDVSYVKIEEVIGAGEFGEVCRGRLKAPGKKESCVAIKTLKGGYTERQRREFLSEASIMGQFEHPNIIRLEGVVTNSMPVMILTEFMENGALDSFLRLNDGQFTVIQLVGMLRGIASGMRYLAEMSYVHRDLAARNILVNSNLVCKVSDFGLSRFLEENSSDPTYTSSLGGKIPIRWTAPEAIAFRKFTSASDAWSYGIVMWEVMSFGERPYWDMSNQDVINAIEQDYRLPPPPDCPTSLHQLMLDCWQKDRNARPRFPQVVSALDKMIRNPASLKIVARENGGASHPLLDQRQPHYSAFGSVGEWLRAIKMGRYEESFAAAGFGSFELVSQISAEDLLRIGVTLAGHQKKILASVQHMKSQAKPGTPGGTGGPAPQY
Procedure, shortened: as §2

[6] = molecular target: Epidermal growth factor receptor (Homo sapiens) (UniProt P00533); test: Competitive binding affinity to EGFR (unknown origin) at 10 uM in presence of ATP relative to control
[7] = molecular target: Calcium/calmodulin-dependent protein kinase kinase 2 (Homo sapiens) (UniProt Q96RR4); test: Competitive binding affinity to CAMKK2 (unknown origin) at 10 uM in presence of ATP relative to control
[8] = molecular target: T2, Aurora kinase A (Homo sapiens) (UniProt O14965); test: Competitive binding affinity to AURKA (unknown origin) at 10 uM in presence of ATP relative to control
T2 sequence (whole entry): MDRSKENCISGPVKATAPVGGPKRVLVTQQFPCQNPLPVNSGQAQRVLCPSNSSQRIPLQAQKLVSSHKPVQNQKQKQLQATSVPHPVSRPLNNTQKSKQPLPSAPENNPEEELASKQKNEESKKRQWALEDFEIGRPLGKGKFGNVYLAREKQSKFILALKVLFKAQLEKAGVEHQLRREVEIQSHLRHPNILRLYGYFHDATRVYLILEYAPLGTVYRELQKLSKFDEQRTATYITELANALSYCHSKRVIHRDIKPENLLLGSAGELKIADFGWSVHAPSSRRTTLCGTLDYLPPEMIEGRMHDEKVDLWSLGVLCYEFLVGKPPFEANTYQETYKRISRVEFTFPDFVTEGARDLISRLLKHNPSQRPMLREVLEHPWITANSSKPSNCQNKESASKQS

[9] = molecular target: Tyrosine-protein kinase ABL2 (Homo sapiens) (UniProt P42684); test: Competitive binding affinity to ABL2 (unknown origin) at 10 uM in presence of ATP relative to control
[10] = molecular target: Tyrosine-protein kinase ABL1 (Homo sapiens) (UniProt P00519); test: Competitive binding affinity to ABL1 (unknown origin) at 10 uM in presence of ATP relative to control
[11] = molecular target: Serine/threonine-protein kinase pim-2 (Homo sapiens) (UniProt Q9P1W9); test: Competitive binding affinity to PIM2 (unknown origin) at 10 uM in presence of ATP relative to control
Procedure, shortened: as §1

[12] = molecular target: Serine/threonine-protein kinase MARK2 (Homo sapiens) (UniProt Q7KZI7); test: Competitive binding affinity to MARK2 (unknown origin) at 10 uM in presence of ATP relative to control
Procedure, shortened: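 In vitro ATP-site competition binding assay across a diverse panel of 128 kinases, with compound tested at a single concentration. Kinase selectivity scores (S15) were calculated from the panel profiles.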

[13] = molecular target: Mast/stem cell growth factor receptor Kit (Homo sapiens) (UniProt P10721); test: Competitive binding affinity to KIT (unknown origin) at 10 uM in presence of ATP relative to control
Procedure, shortened: as §2

Sequence of Serine/threonine-protein kinase MARK2 (Homo sapiens) (Q7KZI7 whole entry): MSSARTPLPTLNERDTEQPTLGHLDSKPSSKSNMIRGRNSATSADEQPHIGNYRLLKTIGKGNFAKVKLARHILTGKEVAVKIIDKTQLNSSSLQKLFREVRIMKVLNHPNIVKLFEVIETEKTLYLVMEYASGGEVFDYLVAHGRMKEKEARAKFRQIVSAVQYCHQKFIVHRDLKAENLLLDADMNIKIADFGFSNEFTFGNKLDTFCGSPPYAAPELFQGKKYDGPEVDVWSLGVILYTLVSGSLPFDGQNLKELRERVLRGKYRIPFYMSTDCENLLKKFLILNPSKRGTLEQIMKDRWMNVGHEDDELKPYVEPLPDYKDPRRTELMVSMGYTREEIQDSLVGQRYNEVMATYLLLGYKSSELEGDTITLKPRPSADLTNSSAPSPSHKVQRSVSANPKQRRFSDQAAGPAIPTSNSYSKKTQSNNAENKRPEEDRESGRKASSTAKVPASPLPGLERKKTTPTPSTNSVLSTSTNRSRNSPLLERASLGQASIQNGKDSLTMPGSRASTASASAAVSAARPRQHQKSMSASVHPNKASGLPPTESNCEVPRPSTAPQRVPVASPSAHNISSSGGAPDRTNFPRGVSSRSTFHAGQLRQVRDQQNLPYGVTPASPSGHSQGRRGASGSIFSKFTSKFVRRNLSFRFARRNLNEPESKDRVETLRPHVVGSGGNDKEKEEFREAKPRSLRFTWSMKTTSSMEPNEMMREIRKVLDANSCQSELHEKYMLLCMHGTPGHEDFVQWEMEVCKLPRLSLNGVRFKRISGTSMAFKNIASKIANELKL
Sequence of Mitogen-activated protein kinase 8 (P45983 whole entry): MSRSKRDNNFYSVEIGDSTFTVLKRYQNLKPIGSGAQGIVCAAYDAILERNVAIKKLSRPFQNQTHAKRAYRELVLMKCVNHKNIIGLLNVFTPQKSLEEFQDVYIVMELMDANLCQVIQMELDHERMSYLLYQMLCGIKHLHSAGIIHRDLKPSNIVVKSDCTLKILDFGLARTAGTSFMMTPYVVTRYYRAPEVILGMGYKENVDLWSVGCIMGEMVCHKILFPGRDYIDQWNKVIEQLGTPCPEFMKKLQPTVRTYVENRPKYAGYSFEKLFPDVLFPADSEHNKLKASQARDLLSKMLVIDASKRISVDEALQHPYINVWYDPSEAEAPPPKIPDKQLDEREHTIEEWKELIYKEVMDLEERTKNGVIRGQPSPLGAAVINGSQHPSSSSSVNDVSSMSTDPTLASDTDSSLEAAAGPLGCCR
Sequence of Mast/stem cell growth factor receptor Kit (Homo sapiens) (P10721 whole entry): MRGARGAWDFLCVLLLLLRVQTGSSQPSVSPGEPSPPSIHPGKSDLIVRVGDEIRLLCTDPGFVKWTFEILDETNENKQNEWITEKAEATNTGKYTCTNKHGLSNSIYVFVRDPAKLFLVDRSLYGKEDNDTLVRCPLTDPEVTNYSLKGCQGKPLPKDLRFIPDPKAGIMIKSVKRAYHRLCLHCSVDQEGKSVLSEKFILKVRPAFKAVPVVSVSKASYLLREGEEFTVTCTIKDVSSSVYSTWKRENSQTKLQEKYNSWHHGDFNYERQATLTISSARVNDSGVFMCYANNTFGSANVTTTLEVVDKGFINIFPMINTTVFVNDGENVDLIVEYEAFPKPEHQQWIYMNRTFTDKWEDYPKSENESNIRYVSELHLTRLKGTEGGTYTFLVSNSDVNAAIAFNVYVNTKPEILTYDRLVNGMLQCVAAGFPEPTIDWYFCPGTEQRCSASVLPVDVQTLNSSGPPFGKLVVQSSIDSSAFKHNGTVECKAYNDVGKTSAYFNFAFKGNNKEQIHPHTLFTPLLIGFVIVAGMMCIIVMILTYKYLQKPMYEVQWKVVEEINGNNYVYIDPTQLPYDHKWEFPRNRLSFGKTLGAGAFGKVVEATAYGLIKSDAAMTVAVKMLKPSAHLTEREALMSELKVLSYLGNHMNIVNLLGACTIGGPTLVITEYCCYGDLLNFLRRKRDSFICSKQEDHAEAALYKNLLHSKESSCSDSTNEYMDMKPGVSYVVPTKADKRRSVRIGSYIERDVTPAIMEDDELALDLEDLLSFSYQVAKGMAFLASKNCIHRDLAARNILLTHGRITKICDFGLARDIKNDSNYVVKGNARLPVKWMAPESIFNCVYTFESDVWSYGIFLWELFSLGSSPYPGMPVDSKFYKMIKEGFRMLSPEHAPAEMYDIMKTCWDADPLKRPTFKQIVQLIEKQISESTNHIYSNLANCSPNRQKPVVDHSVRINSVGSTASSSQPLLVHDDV
Sequence of Mitogen-activated protein kinase 10 (P53779 whole entry): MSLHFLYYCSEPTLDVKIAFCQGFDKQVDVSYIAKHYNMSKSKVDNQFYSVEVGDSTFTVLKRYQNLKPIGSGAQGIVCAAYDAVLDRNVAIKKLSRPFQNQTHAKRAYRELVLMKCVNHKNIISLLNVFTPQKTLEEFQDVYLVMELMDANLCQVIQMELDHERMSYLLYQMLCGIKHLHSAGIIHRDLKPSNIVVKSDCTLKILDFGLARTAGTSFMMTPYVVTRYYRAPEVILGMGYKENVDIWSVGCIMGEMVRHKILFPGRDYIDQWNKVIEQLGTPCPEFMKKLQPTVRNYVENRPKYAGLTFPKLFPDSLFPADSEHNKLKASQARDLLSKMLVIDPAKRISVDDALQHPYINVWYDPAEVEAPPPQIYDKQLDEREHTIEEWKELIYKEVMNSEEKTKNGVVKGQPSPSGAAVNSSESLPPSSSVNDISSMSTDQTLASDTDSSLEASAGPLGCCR
Sequence of Calcium/calmodulin-dependent protein kinase kinase 2 (Homo sapiens) (Q96RR4 2-588 limits assumed): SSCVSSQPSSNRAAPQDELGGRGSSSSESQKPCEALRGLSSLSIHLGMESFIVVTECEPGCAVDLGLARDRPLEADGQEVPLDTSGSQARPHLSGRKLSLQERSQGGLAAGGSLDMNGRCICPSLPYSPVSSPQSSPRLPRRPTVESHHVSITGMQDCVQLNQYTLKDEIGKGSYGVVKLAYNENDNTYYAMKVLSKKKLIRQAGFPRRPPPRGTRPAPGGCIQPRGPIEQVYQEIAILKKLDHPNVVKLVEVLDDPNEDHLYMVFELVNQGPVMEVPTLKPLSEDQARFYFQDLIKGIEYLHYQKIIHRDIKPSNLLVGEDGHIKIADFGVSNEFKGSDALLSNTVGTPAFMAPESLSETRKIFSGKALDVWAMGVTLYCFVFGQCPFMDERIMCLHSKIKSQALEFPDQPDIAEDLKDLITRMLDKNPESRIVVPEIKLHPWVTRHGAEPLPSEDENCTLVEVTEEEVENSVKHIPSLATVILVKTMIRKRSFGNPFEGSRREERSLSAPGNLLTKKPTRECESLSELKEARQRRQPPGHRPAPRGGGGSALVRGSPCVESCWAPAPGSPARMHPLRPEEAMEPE
Sequence of Tyrosine-protein kinase ABL1 (Homo sapiens) (P00519 whole entry): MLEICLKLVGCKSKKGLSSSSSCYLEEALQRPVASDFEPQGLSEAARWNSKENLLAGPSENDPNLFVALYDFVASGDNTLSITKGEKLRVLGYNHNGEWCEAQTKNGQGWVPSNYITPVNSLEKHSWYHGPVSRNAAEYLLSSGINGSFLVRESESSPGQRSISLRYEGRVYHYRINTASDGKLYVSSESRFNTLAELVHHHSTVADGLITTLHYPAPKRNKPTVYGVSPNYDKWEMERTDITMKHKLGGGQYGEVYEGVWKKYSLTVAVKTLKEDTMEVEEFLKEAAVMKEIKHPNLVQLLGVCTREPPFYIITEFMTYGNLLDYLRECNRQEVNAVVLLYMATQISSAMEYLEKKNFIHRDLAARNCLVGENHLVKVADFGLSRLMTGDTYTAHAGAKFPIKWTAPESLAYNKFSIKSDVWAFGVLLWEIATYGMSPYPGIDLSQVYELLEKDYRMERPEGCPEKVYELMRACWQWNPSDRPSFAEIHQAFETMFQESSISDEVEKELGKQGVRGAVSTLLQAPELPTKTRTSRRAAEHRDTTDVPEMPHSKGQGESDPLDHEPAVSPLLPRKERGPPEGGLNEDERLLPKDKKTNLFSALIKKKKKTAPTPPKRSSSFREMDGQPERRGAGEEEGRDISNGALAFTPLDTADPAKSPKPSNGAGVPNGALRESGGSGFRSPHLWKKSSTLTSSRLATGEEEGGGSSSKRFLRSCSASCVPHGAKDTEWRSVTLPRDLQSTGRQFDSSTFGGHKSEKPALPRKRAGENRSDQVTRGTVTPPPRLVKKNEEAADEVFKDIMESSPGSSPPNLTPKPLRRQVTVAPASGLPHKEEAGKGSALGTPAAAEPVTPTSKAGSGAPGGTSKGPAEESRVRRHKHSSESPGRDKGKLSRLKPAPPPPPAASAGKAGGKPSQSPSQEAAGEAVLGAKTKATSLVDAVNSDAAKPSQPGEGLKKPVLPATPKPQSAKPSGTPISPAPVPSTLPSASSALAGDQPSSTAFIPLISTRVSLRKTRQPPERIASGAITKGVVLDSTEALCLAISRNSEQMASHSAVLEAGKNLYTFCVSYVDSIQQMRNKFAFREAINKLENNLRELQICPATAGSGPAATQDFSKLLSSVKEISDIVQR
Sequence of Serine/threonine-protein kinase pim-2 (Homo sapiens) (Q9P1W9 whole entry, looked up): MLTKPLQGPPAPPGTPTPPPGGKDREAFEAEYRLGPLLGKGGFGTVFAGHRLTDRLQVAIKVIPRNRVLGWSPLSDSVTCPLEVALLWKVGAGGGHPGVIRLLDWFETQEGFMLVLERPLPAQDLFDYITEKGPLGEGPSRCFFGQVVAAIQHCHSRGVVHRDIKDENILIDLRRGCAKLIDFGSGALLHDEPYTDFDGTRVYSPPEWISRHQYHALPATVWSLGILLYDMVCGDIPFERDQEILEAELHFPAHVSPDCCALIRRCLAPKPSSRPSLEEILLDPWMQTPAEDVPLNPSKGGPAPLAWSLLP

Molecule `CS(=O)(=O)CCCOc1cccc2c1ccn2-c1ccnc(N[C@H]2CC[C@H](C(=O)N3CCC(O)CC3)CC2)n1` has an IC50 [1] of 16 nM and an inhibition [2] greater than 85%.

In the case of `O[C@H]1CC[C@H](Nc2nccc(-n3ccc4ccccc43)n2)CC1`, the inhibition [3] is reported as less than 50%, the inhibition [4] is reported as less than 50% and the inhibition [5] is reported as less than 50%. The inhibition [6] was less than 50%, the inhibition [7] was less than 50% and the inhibition [8] was less than 50%. The inhibition [9] was less than 50%, the inhibition [10] was less than 50% and the IC50 [1] was 65 nM. For the same molecule, the inhibition [11] was 86%, the inhibition [12] was less than 50% and the inhibition [13] was 72%. The inhibition [2] was 100%.

In the case of `N[C@H]1CC[C@H](Nc2nccc(-n3nnc4ccccc43)n2)CC1`, the inhibition [3] is reported as 80%, the inhibition [4] is reported as less than 50% and the inhibition [5] is reported as less than 50%. The inhibition [6] was less than 50%, the inhibition [7] was 86% and the inhibition [8] was less than 50%. It also gave an inhibition [9] of 89%, an inhibition [10] of less than 50% and an IC50 [1] of 74 nM. The inhibition [11] was 99%, the inhibition [12] was 78% and the inhibition [13] was 72%. The inhibition [2] was 100%.

Molecule `O[C@H]1CC[C@H](Nc2nccc(-n3nnc4ccccc43)n2)CC1` has an inhibition [3] of 75%, an inhibition [4] of less than 50% and an inhibition [5] of less than 50%. It also gave an inhibition [6] of less than 50%, an inhibition [7] of 72% and an inhibition [8] of less than 50%. It also gave an inhibition [9] of less than 50%, an inhibition [10] of less than 50% and an IC50 [1] of 29 nM. The inhibition [11] was 98%, the inhibition [12] was less than 50% and the inhibition [13] was 86%. It also gave an inhibition [2] of 100%.

In the case of `O[C@H]1CC[C@H](Nc2nccc(-n3ncc4ccccc43)n2)CC1`, the inhibition [3] is reported as less than 50%, the inhibition [4] is reported as less than 50% and the inhibition [5] is reported as less than 50%. For the same molecule, the inhibition [6] was less than 50%, the inhibition [7] was 65% and the inhibition [8] was less than 50%. The inhibition [9] was less than 50%, the inhibition [10] was less than 50% and the IC50 [1] was 55 nM. It also gave an inhibition [11] of 99%, an inhibition [12] of less than 50% and an inhibition [13] of 91%. The inhibition [2] was 100%.

With `O=C([C@H]1CC[C@H](Nc2nccc(-n3nnc4ccccc43)n2)CC1)N1CCOCC1` the inhibition [3] was 82%, the inhibition [4] was less than 50% and the inhibition [5] was less than 50%. The inhibition [6] was less than 50%, the inhibition [7] was 75% and the inhibition [8] was 80%. It also gave an inhibition [9] of less than 50%, an inhibition [10] of 92% and an IC50 [1] of 63 nM. The inhibition [11] was 78%, the inhibition [12] was less than 50% and the inhibition [13] was 67%. The inhibition [2] was 100%.

`O[C@H]1CC[C@H](Nc2nccc(-c3n[nH]c4ccccc34)n2)CC1` was tested, and the inhibition [3] was 80%, the inhibition [4] was less than 50% and the inhibition [5] was 100%. The inhibition [6] was less than 50%, the inhibition [7] was 84% and the inhibition [8] was 92%. It also gave an inhibition [9] of less than 50%, an inhibition [10] of less than 50% and an IC50 [1] of 250 nM. For the same molecule, the inhibition [11] was 100%, the inhibition [12] was 88% and the inhibition [13] was 98%. It also gave an inhibition [2] of 100%.

From ChEMBL document CHEMBL2424622, “Development of amino-pyrimidine inhibitors of c-Jun N-terminal kinase (JNK): kinase profiling guided optimization of a 1,2,3-benzotriazole lead” (Bioorg Med Chem Lett, 2013)
